Data from ChEMBL document CHEMBL1921795, “Discovery, synthesis, and structure-activity relationship development of a series of N-4-(2,5-dioxopyrrolidin-1-yl)phenylpicolinamides (VU0400195, ML182): characterization of a novel positive allosteric modulator of the metabotropic glutamate receptor 4 (mGlu(4)) with oral efficacy in an …” (J Med Chem, 2011).

Columns and labels:
[1] = target: T1, Metabotropic glutamate receptor 4 (Homo sapiens, UniProt Q14833); test: Positive allosteric modulator activity at human mGlu4 receptor expressed in CHO cells expressing Gqi5 by calcium mobilization assay
T1 sequence (Q14833 whole entry): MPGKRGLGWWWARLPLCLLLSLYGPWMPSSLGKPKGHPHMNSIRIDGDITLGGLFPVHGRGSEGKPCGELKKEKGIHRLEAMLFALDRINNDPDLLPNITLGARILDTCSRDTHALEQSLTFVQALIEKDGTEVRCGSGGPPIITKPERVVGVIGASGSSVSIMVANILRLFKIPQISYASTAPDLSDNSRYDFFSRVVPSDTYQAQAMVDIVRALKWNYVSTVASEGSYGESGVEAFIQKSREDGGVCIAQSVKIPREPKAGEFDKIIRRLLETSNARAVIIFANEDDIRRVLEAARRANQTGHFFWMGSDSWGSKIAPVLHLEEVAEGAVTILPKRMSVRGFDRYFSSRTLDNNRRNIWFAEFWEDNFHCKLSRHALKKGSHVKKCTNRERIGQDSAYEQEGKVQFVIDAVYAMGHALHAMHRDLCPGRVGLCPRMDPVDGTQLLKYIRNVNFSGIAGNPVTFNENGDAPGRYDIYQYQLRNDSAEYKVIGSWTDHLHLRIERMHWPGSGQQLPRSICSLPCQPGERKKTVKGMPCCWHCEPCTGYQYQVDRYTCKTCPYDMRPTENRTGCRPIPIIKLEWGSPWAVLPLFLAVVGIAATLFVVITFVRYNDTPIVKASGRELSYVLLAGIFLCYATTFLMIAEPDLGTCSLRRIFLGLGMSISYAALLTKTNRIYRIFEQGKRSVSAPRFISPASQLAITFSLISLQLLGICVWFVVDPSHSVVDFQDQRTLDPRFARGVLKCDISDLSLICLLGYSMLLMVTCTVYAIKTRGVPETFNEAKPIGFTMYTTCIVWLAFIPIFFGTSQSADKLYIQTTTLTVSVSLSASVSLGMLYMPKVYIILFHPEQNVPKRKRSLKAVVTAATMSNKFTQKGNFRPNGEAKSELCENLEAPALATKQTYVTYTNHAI

[2] = target: T1, Metabotropic glutamate receptor 4; test: Positive allosteric modulation of human mGlu4 receptor expressed in CHO cells coexpressing Gqi5 assessed as potentiation of glutamate-induced calcium mobilization relative to (-)-PHCCC; type: functional, cell-based
Outline: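 CHO cells stably expressing human mGlu4 with chimeric Gqi5, plated overnight, loaded 45 min at 37 °C with 1 µM Fluo-4 AM. Compound (10-point, 1:3 dilutions) was added about 2.5 min before an EC20 glutamate, then EC80 glutamate 2 min later. Ca2+ fluorescence read at 470/540 nm. Four-parameter logistic fit.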

[3] = target: Metabotropic glutamate receptor 4 (Rattus norvegicus, UniProt P31423); test: Positive allosteric modulator activity at rat mGlu4 receptor by thallium flux assay
Metabotropic glutamate receptor 4 (Rattus norvegicus, UniProt P31423), sequence (P31423 whole entry): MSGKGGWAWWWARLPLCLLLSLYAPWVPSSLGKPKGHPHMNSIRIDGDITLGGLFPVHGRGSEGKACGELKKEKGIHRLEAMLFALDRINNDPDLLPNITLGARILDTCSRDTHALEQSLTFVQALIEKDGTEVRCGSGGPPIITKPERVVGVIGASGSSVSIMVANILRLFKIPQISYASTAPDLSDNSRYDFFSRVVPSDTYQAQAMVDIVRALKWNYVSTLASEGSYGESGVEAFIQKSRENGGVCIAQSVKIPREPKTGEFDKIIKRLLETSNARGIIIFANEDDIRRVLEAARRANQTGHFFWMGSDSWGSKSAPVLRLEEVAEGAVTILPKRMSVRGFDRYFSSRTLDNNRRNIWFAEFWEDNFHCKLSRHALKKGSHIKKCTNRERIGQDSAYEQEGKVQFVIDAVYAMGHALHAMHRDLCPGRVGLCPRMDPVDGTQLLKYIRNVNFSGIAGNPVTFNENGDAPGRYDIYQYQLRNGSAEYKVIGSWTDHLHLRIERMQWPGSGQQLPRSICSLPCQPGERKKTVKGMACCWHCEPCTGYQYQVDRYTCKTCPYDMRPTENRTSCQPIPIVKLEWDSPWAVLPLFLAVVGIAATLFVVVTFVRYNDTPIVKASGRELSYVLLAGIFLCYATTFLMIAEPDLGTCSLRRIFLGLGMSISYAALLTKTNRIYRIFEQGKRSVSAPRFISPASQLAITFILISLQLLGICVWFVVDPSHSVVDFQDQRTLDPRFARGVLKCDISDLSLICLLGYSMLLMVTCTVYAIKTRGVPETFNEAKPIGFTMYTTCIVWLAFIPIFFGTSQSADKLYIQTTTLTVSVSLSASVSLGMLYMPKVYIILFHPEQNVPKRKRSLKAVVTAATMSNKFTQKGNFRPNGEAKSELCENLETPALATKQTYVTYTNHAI

[4] = target: Metabotropic glutamate receptor 4 (Rattus norvegicus) (UniProt P31423); test: Positive allosteric modulator activity at rat mGlu4 receptor by thallium flux assay at 30 uM relative to glutamate
Metabotropic glutamate receptor 4 (Rattus norvegicus), sequence (P31423 whole entry): as above

[5] = target: Metabotropic glutamate receptor 4 (Rattus norvegicus) (UniProt P31423); test: Positive allosteric modulation of rat mGlu4 receptor assessed as potentiation of glutamate-induced thallium flux relative to (-)-PHCCC; design: concentration or dose not given beside the values
Plasma [6] = test: Fraction unbound in human plasma; type: ADME, cell-free
Cytochrome P450 2D6 = Cytochrome P450 2D6 (Homo sapiens, UniProt P10635); test: Inhibition of CYP2D6 in human liver microsomes using […] as substrate; type: ADME, Microsome
Cytochrome P450 2D6, sequence (P10635 whole entry): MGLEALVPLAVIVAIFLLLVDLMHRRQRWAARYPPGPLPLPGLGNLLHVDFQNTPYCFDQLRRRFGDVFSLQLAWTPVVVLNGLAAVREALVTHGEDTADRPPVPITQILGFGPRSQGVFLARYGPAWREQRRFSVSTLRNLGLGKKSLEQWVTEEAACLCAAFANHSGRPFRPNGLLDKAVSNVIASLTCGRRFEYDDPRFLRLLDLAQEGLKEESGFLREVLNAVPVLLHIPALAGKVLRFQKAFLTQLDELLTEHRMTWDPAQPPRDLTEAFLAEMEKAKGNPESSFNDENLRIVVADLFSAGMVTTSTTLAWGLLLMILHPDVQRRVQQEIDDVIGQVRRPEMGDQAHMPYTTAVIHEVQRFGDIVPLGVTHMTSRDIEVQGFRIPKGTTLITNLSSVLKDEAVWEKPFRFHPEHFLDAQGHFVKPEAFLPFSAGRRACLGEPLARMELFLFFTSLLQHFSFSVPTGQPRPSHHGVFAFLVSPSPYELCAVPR
Outline: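 Pooled human liver microsomes (0.1 mg/mL) with probe cocktail (phenacetin 10 µM, diclofenac 5 µM, dextromethorphan 5 µM, midazolam 2 µM) in 0.1 M phosphate pH 7.4; compound 100 nM–30 µM in duplicate, 15 min preincubation at 37 °C, then 1 mM NADPH for 8 min. LC/MS/MS of metabolite formation; IC50 derived.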

[7] = Intrinsic clearance in rat hepatic microsomes at 1 uM by LC/MS/MS analysis; type: ADME, Microsome; conditions: rat liver microsomes
[8] = Intrinsic clearance in human hepatic microsomes; type: ADME, Microsome; conditions: human liver microsomes
Brain = test: Fraction unbound in rat brain homogenate by equilibrium dialysis; type: ADME, tissue-based
Cytochrome P450 1A2 = target: T2, Cytochrome P450 1A2 (Homo sapiens, UniProt P05177); test: Inhibition of CYP1A2 in human liver microsomes using phenacetin as substrate
T2 sequence (P05177 whole entry): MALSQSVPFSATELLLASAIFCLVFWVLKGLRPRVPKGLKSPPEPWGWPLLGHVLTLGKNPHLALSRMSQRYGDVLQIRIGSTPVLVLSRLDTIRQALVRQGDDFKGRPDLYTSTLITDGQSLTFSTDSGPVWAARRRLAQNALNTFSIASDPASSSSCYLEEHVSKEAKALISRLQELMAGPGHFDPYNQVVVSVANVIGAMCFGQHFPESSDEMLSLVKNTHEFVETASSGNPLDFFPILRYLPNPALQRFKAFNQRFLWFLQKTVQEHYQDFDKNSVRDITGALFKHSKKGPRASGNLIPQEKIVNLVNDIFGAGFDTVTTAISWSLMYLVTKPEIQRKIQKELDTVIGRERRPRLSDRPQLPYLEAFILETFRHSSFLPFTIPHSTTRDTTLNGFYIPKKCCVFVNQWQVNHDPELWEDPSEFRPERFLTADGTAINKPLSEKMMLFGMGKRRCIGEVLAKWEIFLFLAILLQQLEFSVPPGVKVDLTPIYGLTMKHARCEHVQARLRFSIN

Cytochrome P450 3A4 = Cytochrome P450 3A4 (Homo sapiens, UniProt P08684); test: Inhibition of CYP3A4 in human liver microsomes using […] as substrate; type: ADME, Microsome
Cytochrome P450 3A4, sequence (P08684 whole entry): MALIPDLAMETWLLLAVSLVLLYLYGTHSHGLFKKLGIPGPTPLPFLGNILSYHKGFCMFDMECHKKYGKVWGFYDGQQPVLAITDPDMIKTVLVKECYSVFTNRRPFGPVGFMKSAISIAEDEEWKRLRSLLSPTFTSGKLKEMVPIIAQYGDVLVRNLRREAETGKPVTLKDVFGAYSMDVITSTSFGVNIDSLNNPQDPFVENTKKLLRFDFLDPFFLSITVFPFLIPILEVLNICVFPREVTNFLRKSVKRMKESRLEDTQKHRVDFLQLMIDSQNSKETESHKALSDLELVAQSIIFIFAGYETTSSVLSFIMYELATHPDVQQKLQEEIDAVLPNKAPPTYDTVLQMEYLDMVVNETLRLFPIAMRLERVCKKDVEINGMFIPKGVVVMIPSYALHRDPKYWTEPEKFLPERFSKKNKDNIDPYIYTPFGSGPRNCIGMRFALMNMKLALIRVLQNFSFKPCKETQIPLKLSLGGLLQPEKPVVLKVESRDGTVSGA

Plasma [9] = test: Fraction unbound in rat plasma by equilibrium dialysis; type: ADME, cell-free
Outline: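 Rat plasma spiked with compound, equilibrium dialysis against 25 mM phosphate buffer pH 7.4 for 4 h at 37 °C with shaking; both chambers matrix-matched, acetonitrile-extracted and quantified by LC/MS/MS; triplicate.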

Cytochrome P450 2C9 = Cytochrome P450 2C9 (Homo sapiens, UniProt P11712); test: Inhibition of CYP2C9 in human liver microsomes using diclofenac as substrate
Cytochrome P450 2C9, sequence (P11712 whole entry): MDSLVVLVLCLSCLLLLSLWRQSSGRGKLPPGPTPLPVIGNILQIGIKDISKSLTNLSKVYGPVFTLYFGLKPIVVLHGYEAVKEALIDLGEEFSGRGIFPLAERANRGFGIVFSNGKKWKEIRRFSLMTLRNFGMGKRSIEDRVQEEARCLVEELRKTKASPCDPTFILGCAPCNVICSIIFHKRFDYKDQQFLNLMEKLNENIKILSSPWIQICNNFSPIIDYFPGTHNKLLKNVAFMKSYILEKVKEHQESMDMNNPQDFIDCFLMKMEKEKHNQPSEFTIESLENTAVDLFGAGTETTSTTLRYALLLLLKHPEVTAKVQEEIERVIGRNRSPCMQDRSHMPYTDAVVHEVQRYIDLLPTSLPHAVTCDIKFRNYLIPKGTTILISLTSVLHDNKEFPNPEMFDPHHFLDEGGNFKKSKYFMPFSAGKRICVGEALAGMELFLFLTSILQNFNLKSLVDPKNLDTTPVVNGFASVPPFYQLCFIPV

Compound | EC50 [1] [nM] | Activity [2] [%] | fold change (FC) [4] | Activity [5] [%] | further results
CC1(C)CC(=O)N(c2ccc(NC(=O)c3ccccn3)cc2Cl)C1=O | 1400 | 82 | – | – | –
O=S1(=O)c2ccccc2S(=O)(=O)N1c1ccc(NC2(c3ccccn3)CC2)cc1 | 6400 | 62.7 | – | – | –
O=C(Nc1ccc(N2S(=O)(=O)c3ccccc3S2(=O)=O)cc1)c1cccnc1 | – | 27.7 | – | – | EC50 ([1]; cho): Not Active
O=C(Nc1ccc(N2S(=O)(=O)c3ccccc3S2(=O)=O)cc1)c1nccs1 | 353 | 122 | 4.7 | 127 | EC50 [3]: 201 nM
O=C(Nc1ccc(N2S(=O)(=O)c3ccccc3S2(=O)=O)cc1)C1CCCCC1 | 765 | 48.3 | – | – | –
O=C(Nc1ccc(N2C(=O)[C@H]3CCCC[C@H]3C2=O)c(Cl)c1)c1ccccn1 | – | 107 | 8.3 | 129 | EC50 [3]: 645 nM
O=S1(=O)c2ccccc2S(=O)(=O)N1c1ccc(NCc2ccccn2)cc1 | 1800 | 110 | – | – | –
O=C(Nc1ccc(N2S(=O)(=O)c3ccccc3S2(=O)=O)cc1)c1ccncn1 | 179 | 100 | 3.3 | 103 | EC50 [3]: 242 nM
O=C(Nc1ccc(N2S(=O)(=O)c3ccccc3S2(=O)=O)cc1)c1cccc(F)n1 | 1800 | 76.7 | – | – | –
O=C(Nc1ccccn1)c1ccc(N2S(=O)(=O)c3ccccc3S2(=O)=O)cc1 | – | 30.7 | – | – | EC50 ([1]; cho): Not Active
O=C(Nc1ccc(N2C(=O)c3cccc(Cl)c3C2=O)c(Cl)c1)c1ccccn1 | – | 130 | 83 | 137 | EC50 [3]: 34.9 nM
O=C(Nc1ccc(N2C(=O)[C@@H]3[C@H](C2=O)[C@H]2C=C[C@@H]3CC2)c(Cl)c1)c1ccccn1 | – | 120 | 5.2 | 122 | –
O=C(Nc1ccc(N2S(=O)(=O)c3ccccc3S2(=O)=O)cc1)c1ccco1 | 226 | 110 | – | – | –
O=C(Nc1ccc(N2CCCS2(=O)=O)cc1)c1ccccn1 | – | 25 | – | – | EC50 ([1]; cho): Not Active
O=C(Nc1ccc(N2C(=O)CC3(CCCCC3)C2=O)c(Cl)c1)c1ccccn1 | – | – | – | – | Fu (Plasma [6]): 0.62%; IC50 (Cytochrome P450 2D6): > 30000 nM; CLint scaled at 1 µM [7]: 66.7 mL/min/kg; CLint scaled [8]: 19.4 mL/min/kg; Fu (Brain): 1.7%; IC50 (Cytochrome P450 1A2): > 30000 nM; IC50 (Cytochrome P450 3A4): > 30000 nM; Fu (Plasma [9]): 0.5%; IC50 (Cytochrome P450 2C9): > 30000 nM
